According to publication PMC3941710 (Journal of medicinal chemistry, 2009):

What was measured:
[1] = tested on: LNCaP human prostate cancer cells; assay: Cell survival of LNCaP cells; assay type: cell-based; settings: 48 h, extracellular concentration 8 μCi/mL
In short: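 LNCaP cells plated at 2000 cells/well, allowed to attach for 24 h, then given fresh charcoal–dextran-stripped medium containing radioactive test compound. Survival read by CellTiter-Fluor viability assay or CellTiter 96 AQueous One Solution proliferation assay.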

[2] = Biodistribution of fractionated ip doses of 13 in healthy mice; assay type: in vivo, mouse; settings: control (healthy) mice
[3] = tested on: intraperitoneal NIH:OVCAR-3 xenografts; assay type: in vivo, mouse
[4] = Binding and stability in human serum
Stability in PBS = assay type: physicochemical; settings: PBS/CH3CN 10:1, pH 7.1, ambient temperature, up to 24 h
[5] = tested on: intraperitoneal NIH:OVCAR-3 xenografts; assay: Fractionated therapy and biodistribution of 13 in OVCAR-3-bearing mice; assay type: in vivo, mouse
[6] = target: T1, human sex hormone binding globulin (SHBG) (Homo sapiens, UniProt P04278); assay: Binding to purified human SHBG; settings: size-exclusion HPLC / ITLC
T1 sequence (P04278 30-402): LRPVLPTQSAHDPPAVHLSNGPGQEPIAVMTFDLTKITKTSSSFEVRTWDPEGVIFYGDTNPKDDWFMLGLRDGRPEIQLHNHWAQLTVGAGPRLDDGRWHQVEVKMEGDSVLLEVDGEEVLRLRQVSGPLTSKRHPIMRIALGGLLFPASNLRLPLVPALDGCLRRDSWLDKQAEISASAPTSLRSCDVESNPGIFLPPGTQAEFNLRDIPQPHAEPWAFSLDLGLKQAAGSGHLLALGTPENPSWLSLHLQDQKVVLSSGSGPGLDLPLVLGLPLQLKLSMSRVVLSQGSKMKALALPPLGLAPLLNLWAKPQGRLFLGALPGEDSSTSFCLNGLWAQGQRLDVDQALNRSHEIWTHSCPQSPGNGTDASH

[7] = Binding and stability in rabbit serum
[8] = Binding and stability in mouse serum
PC-3 cells = assay: Uptake of 8 in PC-3 cells with or without DHT at 4 °C; assay type: cell-based, human; settings: 0.1 μCi/mL 8, 0.1 μM DHT, 16 h
In short: (§1)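 Cells with very low or no AR expression. Non-radioactive DHT competitor was added before the radioiodinated test compound to block AR binding. Cells were grown with the test compound at 4 °C for 16 h and cellular retention was compared with DHT-free cells.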

MCF-7 cells = assay: Uptake of 8 in MCF7 cells with or without DHT at 4 °C; assay type: cell-based, human; settings: 0.1 μCi/mL 8, 0.1 μM DHT, 16 h
In short: as §1

[9] = tested on: intraperitoneal NIH:OVCAR-3 xenografts; assay: Therapy with 8 in OVCAR-3-bearing athymic mice; assay type: in vivo, mouse
[10] = tested on: LNCaP human prostate cancer cells; assay: Uptake and subcellular distribution in LNCaP cells; assay type: cell-based; settings: proliferating LNCaP monolayer, 24 h exposure
[11] = tested on: intraperitoneal NIH:OVCAR-3 xenografts; assay: Biodistribution and imaging of 8 in athymic mice with ip NIH:OVCAR-3 xenografts; assay type: in vivo, mouse
[12] = cell pellet, six fractionated ip treatments
[13] = 13 (0.25 mCi) + SHBG therapy group, or SHBG only

C[C@]12CCC(=O)C[C@@H]1CC[C@@H]1[C@@H]2CC[C@]2(C)[C@@H](OC(=O)CCC(=O)O[C@H]3C[C@H](n4cc([125I])c(=O)[nH]c4=O)O[C@@H]3COP(=O)(O)O)CC[C@@H]12 [compound 13, 5-[^125I]Iodo-3′-O-(17β-succinyl-5α-androstan-3-one)-2′-deoxyuridin-5′-yl Monophosphate]
cells dead [1]: Ninety percent
percent injected dose per gram of tissue, blood ([2]; blood): 0.001(0.0001) percent injected dose per gram of tissue
percent injected dose per gram of tissue, heart ([2]; heart): 0.002(0.0003) percent injected dose per gram of tissue
percent injected dose per gram of tissue, kidney ([2]; kidney): 0.005(0.0005) percent injected dose per gram of tissue
percent injected dose per gram of tissue, large intestine ([2]; large intestine): 0.005(0.0009) percent injected dose per gram of tissue
percent injected dose per gram of tissue, liver ([2]; liver): 0.006(0.0005) percent injected dose per gram of tissue
percent injected dose per gram of tissue, lung ([2]; lung): 0.004(0.0007) percent injected dose per gram of tissue
percent injected dose per gram of tissue, small intestine ([2]; small intestine): 0.006(0.0016) percent injected dose per gram of tissue
percent injected dose per gram of tissue, spleen ([2]; spleen): 0.025(0.0025) percent injected dose per gram of tissue
percent injected dose per gram of tissue, stomach ([2]; stomach): 0.007(0.0002) percent injected dose per gram of tissue
percent injected dose per gram of tissue, uterus ([2]; uterus): 0.015(0.0011) percent injected dose per gram of tissue
adverse effects from hematologic data ([3]; 0.25 mCi dose): no overt adverse effects
fold lower radioactivity in blood than in cancer cells ([3]; necropsy after bolus dose of 13): > 2.5 ×
binding to SHBG in human serum [4]: bind to SHBG in rabbit and human serum
stability in PBS (Stability in PBS): stable in PBS
percent injected dose per gram of tissue, blood ([5]; OVCAR-3 mice, blood): 0.003(0.0010) percent injected dose per gram of tissue
percent injected dose per gram of tissue, heart ([5]; OVCAR-3 mice, heart): 0.003(0.0004) percent injected dose per gram of tissue
percent injected dose per gram of tissue, kidney ([5]; OVCAR-3 mice, kidney): 0.013(0.0063) percent injected dose per gram of tissue
percent injected dose per gram of tissue, large intestine ([5]; OVCAR-3 mice, large intestine): 0.008(0.0009) percent injected dose per gram of tissue
percent injected dose per gram of tissue, liver ([5]; OVCAR-3 mice, liver): 0.017(0.0020) percent injected dose per gram of tissue
percent injected dose per gram of tissue, lung ([5]; OVCAR-3 mice, lung): 0.008(0.0018) percent injected dose per gram of tissue
percent injected dose per gram of tissue, small intestine ([5]; OVCAR-3 mice, small intestine): 0.011(0.0014) percent injected dose per gram of tissue
percent injected dose per gram of tissue, spleen ([5]; OVCAR-3 mice, spleen): 0.043(0.0103) percent injected dose per gram of tissue
percent injected dose per gram of tissue, stomach ([5]; OVCAR-3 mice, stomach): 0.009(0.0010) percent injected dose per gram of tissue
percent injected dose per gram of tissue, tumor ([5]; OVCAR-3 mice, tumor): 2.892(0.5317) percent injected dose per gram of tissue
percent injected dose per gram of tissue, uterus ([5]; OVCAR-3 mice, uterus): 0.027(0.0051) percent injected dose per gram of tissue
median weight [5, 12]: 0.064 g
range of weight [5, 12]: 0.044 to 0.076 g
average retention of ^125I in OVCAR-3 cells ([5]; fractionated ip doses): 0.0124 ± 0.0024 cpm/cell
radioactivity of surviving cancer cells recovered with DNA ([5]; fractionated ip doses, TCA precipitation): Virtually all radioactivity associated with surviving cancer cells was recovered with DNA
average cell pellet weight (g) (SEM) ([5]; six fractionated ip treatments): 0.061(0.006) g
binding to pure SHBG isolated from human serum [6]: bind to pure SHBG isolated from human serum
binding to SHBG in rabbit serum [7]: bind to SHBG in rabbit and human serum
binding to mouse serum [8]: appears to bind to some unidentified component of mouse serum

C[C@]12CCC(=O)C[C@@H]1CC[C@@H]1[C@@H]2CC[C@]2(C)[C@@H](OC(=O)CCC(=O)O[C@H]3C[C@H](n4cc([125I])c(=O)[nH]c4=O)O[C@@H]3CO)CC[C@@H]12 [compound 8, 5-[^125I]Iodo-3′-O-(17β-succinyl-5α-androstan-3-one)-2′-deoxyuridine]
effect of DHT competitor on cellular retention (PC-3 cells): In neither PC-3 nor MCF-7 cells was the cellular retention of 8 influenced by the presence of competitor
effect of DHT competitor on cellular retention (MCF-7 cells): In neither PC-3 nor MCF-7 cells was the cellular retention of 8 influenced by the presence of competitor
radioactivity retained in tumors ([9]; 12 days after the last of six therapeutic doses, decay corrected): ~ 0.5 % ID/g
range of weight [9, 12]: 0.012 to 0.781 g
average cell pellet weight (g) (SEM) ([9]; six fractionated ip treatments): 0.380(0.111) g
^125I bound to DNA as share of total cell-associated radioactivity ([9]; tumors 12 days after the last of six doses): 86.8% ± 7.4%
binding to SHBG in human serum [4]: bind to SHBG in rabbit and human serum
intact compound remaining ([4]; human serum, after 60 min of incubation): > 91%
stability in PBS (Stability in PBS): stable in PBS
Bmax (single cell-binding isotherm) [10]: 1.4 × 10^−6 pmol/cell
peritoneal lavage radioactivity associated with OVCAR-3 cells ([11]; 24 h and later after ip administration): > 95%
uptake in uterus ([11]; 72 h after ip administration): up to 1 % ID/g
whole body radioactivity associated with the intraperitoneal tumor (ROI) ([11]; 72 h after ip administration of 45 μCi 8): 8.3% ± 2.1%
fraction of lavage radioactivity associated with cancer cells ([11]; 72 h after ip injection of 45 μCi 8): > 97%
binding to pure SHBG isolated from human serum [6]: bind to pure SHBG isolated from human serum
binding to SHBG in rabbit serum [7]: bind to SHBG in rabbit and human serum
intact compound remaining ([7]; rabbit serum, after 60 min of incubation): > 84%
binding to mouse serum [8]: does not bind to mouse serum
time in which mouse serum degrades 8 to 1 ([8]; mouse serum, no SHBG): < 10 min

O=c1[nH]c(=O)n([C@H]2C[C@H](O)[C@@H](COP(=O)(O)O)O2)cc1[125I] [compound 20, 5-[^125I]Iodo-2′-deoxyuridine-5′-monophosphate]
binding to pure SHBG isolated from human serum [6]: Neither the control reagent 17 nor compound 20, which is the metabolite of 13, binds to SHBG or to any component of analyzed sera
intact compound remaining ([8]; mouse serum, after 60 min of incubation): does not survive incubation in mouse serum

CCOC(=O)CCC(=O)O[C@H]1C[C@H](n2cc([125I])c(=O)[nH]c2=O)O[C@@H]1CO [compound 17, 5-[^125I]Iodo-3′-O-succinyl-2′-deoxyuridine Ethyl Ester]
binding to pure SHBG isolated from human serum [6]: Neither the control reagent 17 nor compound 20, which is the metabolite of 13, binds to SHBG or to any component of analyzed sera

B1: SHBG: Human SHBG (pure, lyophilized), injected ip alone as control or co-injected with 13 (protein, UniProt P04278 30-402, looked up)
Sex hormone-binding globulin: LRPVLPTQSAHDPPAVHLSNGPGQEPIAVMTFDLTKITKTSSSFEVRTWDPEGVIFYGDTNPKDDWFMLGLRDGRPEIQLHNHWAQLTVGAGPRLDDGRWHQVEVKMEGDSVLLEVDGEEVLRLRQVSGPLTSKRHPIMRIALGGLLFPASNLRLPLVPALDGCLRRDSWLDKQAEISASAPTSLRSCDVESNPGIFLPPGTQAEFNLRDIPQPHAEPWAFSLDLGLKQAAGSGHLLALGTPENPSWLSLHLQDQKVVLSSGSGPGLDLPLVLGLPLQLKLSMSRVVLSQGSKMKALALPPLGLAPLLNLWAKPQGRLFLGALPGEDSSTSFCLNGLWAQGQRLDVDQALNRSHEIWTHSCPQSPGNGTDASH
hematocrit (Ht) [3, 13]: 51.4 ± 1.6
hemoglobin (Hb) [3, 13]: 11.5 ± 1.3
average weight of solid tumors ([3]; 13 + SHBG or SHBG only): 1.9 ± 0.8 g
